Here are results for one compound from article PMC7498158 (Journal of Medicinal Chemistry, 2020).

In this experiment the target is T1, PLAAT2 (Homo sapiens, UniProt Q9NWW9).
T1 sequence (Q9NWW9 1-162): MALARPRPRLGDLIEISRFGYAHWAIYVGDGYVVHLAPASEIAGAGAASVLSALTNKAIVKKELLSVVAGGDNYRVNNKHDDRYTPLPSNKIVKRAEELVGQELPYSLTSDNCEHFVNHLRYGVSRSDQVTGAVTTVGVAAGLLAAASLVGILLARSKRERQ
It is filed as biochemical. The essentials:
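Human PLAAT cDNA (C-terminal FLAG, pcDNA3.1) was PEI-transfected into HEK293T; cytosol came from a 100,000g spin. Cytosol was preincubated with test compound (30 min, rt), then MB064 (20 min, rt). Conditions: PLAAT2 0.25 μg/μL, 250 nM; PLAAT3 0.5 μg/μL, 250 nM; PLAAT4/5 1 μg/μL, 500 nM. In-gel fluorescence was normalized to Coomassie, in triplicate. Single-concentration screen or IC50 from dose–response curves.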

Take `O=C(CCCc1ccccc1)C(=O)NCCc1ccc(Oc2ccccc2)cc1` [Compound 51, 2-Oxo-N-(4-phenoxyphenethyl)-5-phenylpentanamide]: the “higher potency for PLAAT2 than initial hit” value came to 10 fold and the “increase in activity/potency for PLAAT2 compared to 25” value amounted to 10 fold.
